This is an account of results in article PMC3584523 (International Journal of Oncology, 2011).

The target of one data set is T1, LPA3 (Homo sapiens, UniProt Q9UBY5).
T1 sequence (Q9UBY5 1-353): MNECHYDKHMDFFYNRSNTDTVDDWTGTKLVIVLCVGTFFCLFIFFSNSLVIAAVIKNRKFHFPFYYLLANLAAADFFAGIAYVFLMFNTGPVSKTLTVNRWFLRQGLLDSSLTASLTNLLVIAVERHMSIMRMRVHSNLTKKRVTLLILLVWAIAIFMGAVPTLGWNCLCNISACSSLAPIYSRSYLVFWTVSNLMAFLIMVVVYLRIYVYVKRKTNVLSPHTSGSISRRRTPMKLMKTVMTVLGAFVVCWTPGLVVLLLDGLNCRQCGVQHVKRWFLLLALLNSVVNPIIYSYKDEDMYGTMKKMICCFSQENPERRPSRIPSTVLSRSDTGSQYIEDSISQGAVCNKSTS
Put plainly: Antagonist activity at LPA3. The class given is cell-based. The conditions noted are these: read-out: IC50, antagonist activity at LPA3.

For data set [1], the target named is T2, human recombinant LPA1 receptor (Homo sapiens, UniProt Q92633). Put plainly: Calcium flux assay, LPA1 agonist activity. The data set is classed as cell-based. The conditions noted are these: human LPA1-expressing Chem-1 cells; for agonist activity at the LPA1 receptor (calcium flux): 0.0045–10 μM. The gist of the method:
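Chem-1 stable cell line expressing human recombinant LPA1, loaded with Fluo-4 NW. Test compound, the racemic reference or oleoyl-LPA reference agonist was added as an eight-point 3-fold serial dilution starting at 10 μM (0.0045–10 μM), and calcium flux stimulation was measured. The reference agonist's EC80 was derived from its dose-response.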
(Calcium flux is commonly read through the fluorescence of an indicator in the cells.)

In data set [2] the test system is breast cancer cell-mediated bone metastases. The conditions noted are these: treatment of bone metastatic animals; cited from earlier work.
Data set [3] has as its target T2, human recombinant LPA1 receptor. The data set is described as follows: Calcium flux assay, antagonism of LPA-induced calcium flux. The conditions noted are these: for IC50: read-out: IC50, inhibition of LPA-induced calcium flux, human LPA1-expressing Chem-1 cells, 1 μM Oleoyl LPA. The data set is classed as cell-based.
The subject of data set [4] is 4T1 mouse mammary cancer cells. The data set is described as follows: LPA-induced cell invasion assay. The data set is classed as cell-based. The conditions noted are these: LPA 5 μM as chemoattractant; Debio 0719 1 and 5 μM; 24 h. The gist of the method:
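4T1 cells were grown in DMEM with 10% FBS and penicillin/streptomycin at 37°C, 5% CO2. 2×10^5 cells were placed in the upper compartment of Matrigel-coated 8-μm filter chambers with or without test compound. LPA with 1% FBS was in the lower chamber. After 24 h at 37°C, cells that crossed the filter were fixed, stained and counted in 10 random fields (×40) and reported as cells/mm2.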

Data set [5] relates to 4T1 cells. The data set is described as follows: Orthotopic 4T1 mammary fat pad model, treatment day 0 to 14. The class given is in vivo, mouse.
A short description of data set [6]: Pharmacokinetic study in male CD-1 mice. The class given is in vivo, mouse. In short, it runs like this:
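Male CD-1 mice received test compound in 10% DMA, 5% Cremophor EL and 85% saline. It was given either as an intravenous 5 mg/kg bolus into the jugular vein or by oral gavage at 50 mg/kg. Retro-orbital blood was taken into sodium heparin, n=3 per time point. Plasma was spiked with methanol and lovastatin internal standard, vortexed, centrifuged and measured by LC/MS. Parameters are given as means.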

Data set [7] concerns 4T1 cells. The data set is described as follows: Orthotopic 4T1 model, adjuvant treatment day 15 to 35. The class given is in vivo, mouse. The following applies: 25 or 50 mg/kg per os twice daily after tumor resection at day 14. In short, it runs like this: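 To count disseminated tumour cells, marrow was flushed from tibias and femurs and plated in complete medium with 6-thioguanine 10 μM, which only the naturally resistant 4T1 cells survive. After two weeks the clones were fixed, stained and counted, and reported as clones/mm2.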

Structures are written as SMILES. “Also recorded” adds a separate entry of the source.

T2 sequence (Q92633 whole entry): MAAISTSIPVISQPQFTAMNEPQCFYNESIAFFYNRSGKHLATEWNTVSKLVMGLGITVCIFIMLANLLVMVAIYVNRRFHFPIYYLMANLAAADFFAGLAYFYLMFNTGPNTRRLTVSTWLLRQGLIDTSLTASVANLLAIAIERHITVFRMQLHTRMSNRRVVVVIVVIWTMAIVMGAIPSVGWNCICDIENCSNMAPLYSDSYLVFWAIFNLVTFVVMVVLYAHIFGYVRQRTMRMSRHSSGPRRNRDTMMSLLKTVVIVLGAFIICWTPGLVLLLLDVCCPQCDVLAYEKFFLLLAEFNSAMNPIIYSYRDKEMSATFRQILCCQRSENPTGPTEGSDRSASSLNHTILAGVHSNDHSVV

With `Cc1noc(-c2ccc(CSCCC(=O)O)cc2)c1NC(=O)OC(C)c1ccccc1Cl` (centres unmarked) [Ki16425, reference compound], the IC50 (in general, the concentration that inhibits the measured activity by half) turned out to be 2300 nM on LPA3 and 130 nM in data set [3]. Besides, in data set [1], the “agonist activity at the LPA1 receptor (calcium flux)” value (from here on “agonist activity … (calcium flux)”) is “no agonist activity”. In data set [2], the “progression of bone metastases” value is “inhibits efficiently the progression of bone metastases”.

For `Cc1noc(-c2ccc(CSCCC(=O)O)cc2)c1NC(=O)O[C@@H](C)c1ccccc1Cl` [Debio 0719-425(S)], the “agonist activity … (calcium flux)” value in data set [1] was “no agonist activity”. The IC50 in data set [3] turned out to be 2800 nM.

`CCCCCCCC/C=C\CCCCCCCC(=O)OC[C@@H](O)COP(=O)(O)O` [oleoyl LPA, Lysophosphatidic acid (LPA, Oleoyl C18:1), reference compound]: in data set [1] (read-out: EC50, stimulation of calcium flux), the EC50 (commonly the concentration needed to bring the measured effect to its halfway point) was 490 nM.

On to `Cc1noc(-c2ccc(CSCCC(=O)O)cc2)c1NC(=O)O[C@H](C)c1ccccc1Cl` [Debio 0719], for which the “LPA-induced 4T1 cell invasion” value in data set [4] was “dose-dependently blocked”. Further, the IC50 at LPA3 amounted to 660 nM. Further, the “inhibition of number of lung metastasis foci” value in the data set with 4T1 cells [5] (50 mg/kg per os twice daily, day 0 to 14, sacrifice day 35, p=0.022) is 62%. Besides, the “inhibition of total area of lung metastases” value in the data set on 4T1 cells [5] (50 mg/kg per os twice daily, day 0 to 14, sacrifice day 35, p=0.029) turned out to be 89%. In the data set on 4T1 cells [5] (25 and 50 mg/kg per os twice daily, day 0 to 14, female BALB/c mice), the “tolerability (mouse weight gain, deleterious effects)” value is listed as “well tolerated; also recorded: did not induce noticeable deleterious effects”. In the data set with 4T1 cells [5] (25 and 50 mg/kg per os twice daily, day 0 to 14, tumors resected day 14), the “burden (weight) of resected primary tumors vs untreated” value was “no difference”. Moreover, the “rescue of 4T1-DTCs from bone marrow” value in the data set with 4T1 cells [5] (either high or low dose, day 0 to 14, sacrifice day 35) is recorded as “not able to rescue any 4T1-DTCs”. Besides, the “reduction in the area of lung metastasis foci” value with 4T1 cells [5] (lower dosing (25 mg/kg per os twice daily), day 0 to 14, p=0.053) is recorded as “did not reach statistical significance”. For the same molecule, in the data set with 4T1 cells [5] (per os twice daily, day 0 to 14, immunohistochemistry), the “expression of mitotic marker Ki-67 in primary tumors vs untreated” value is “similar”. Also, the “tolerability after oral exposure” value in data set [6] is reported as “well tolerated”. Further, in data set [6] (intravenous 5 mg/kg), the Plasma clearance is 111 mL/min/kg, the “Time to maximum concentration” value turned out to be 0.08 h and the “plasma concentration by 4 h” value is reported as ~ 1 nM. In data set [6] (oral 50 mg/kg), the Bioavailability was found to be 14.41 % EF, the “Time to maximum concentration” value was 0.25 h, the “plasma concentration by 8 h” value is listed as ~ 10 nM and the “time of peak plasma concentration” value is 15 min. The oral bioavailability in data set [6] (oral 50 mg/kg, no unit in text) was 14.41. In addition, the “agonist activity … (calcium flux)” value in data set [1] is on record as “no agonist activity; also recorded: did not demonstrate any agonist effects”. Moreover, in data set [3] (ratio of IC50 values), the “potency relative to Ki16425 at inhibiting LPA1-induced calcium flux” value is reported as 2 fold. Also, the IC50 in data set [3] came to 60 nM. Moreover, the “number of 4T1-DTCs rescued from bone marrow vs vehicle” value with 4T1 cells [7] was “no statistically significant difference”.
